Here are results for three compounds from ChEMBL document CHEMBL5712915, “The Role of the Histone Methyltransferase EZH2 in Liver Inflammation and Fibrosis in STAM NASH Mice” (Biology (Basel), 2020).

The structures appear in SMILES notation. Active and inactive are the calls of the source. The calls are words filed in the database; no cut-off is given here.

Data set [1] can be described thus: Toxicity in streptozotocin induced C57BL/6 mouse STAM model assessed as change in liver weight at 10 mg/kg, po daily for 3 weeks. The class given is organism-based. The note with it: in vivo, 504 h. The gist of the method: (§1)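 In STAM mice (male C57BL/6, streptozotocin 200 μg per mouse at day 2, high-fat diet from week 4), oral dosing at 10 mg/kg once daily from six to nine weeks. Body weight recorded daily between 15:00 and 17:00. Liver, kidney and white adipose tissue weights expressed relative to body weight. Means ± SE; one-way ANOVA with Newman–Keuls test.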

Data set [2] relates to Mus musculus. Description: Antiinflammatory activity in streptozotocin induced C57BL/6 mouse STAM model assessed as reduction of ALT level administered at 10 mg/kg, po daily for 3 weeks. The class given is functional, organism-based. A digest of the protocol: (§2)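 Streptozotocin (200 μg per mouse) given to two-day-old male C57BL/6 pups, high-fat diet from four weeks. Oral dosing at 10 mg/kg once daily for three weeks, starting at six weeks of age. Under anesthesia 500 μl blood collected and serum separated for TNF-α, ALT and glucose. Means ± SE; one-way ANOVA with Newman–Keuls test.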

The test system of data set [3] is Mus musculus. Description: Antiinflammatory activity in streptozotocin induced C57BL/6 mouse STAM model assessed as reduction of TNF-alpha level administered at 10 mg/kg, po daily for 3 weeks. Format: functional, organism-based. A digest of the protocol:
as §2

Data set [4] deals with Histone-lysine N-methyltransferase EZH2 (Mus musculus) (UniProt Q61188). In words: In vivo inhibition of EZH2 in streptozotocin induced C57BL/6 mouse STAM model assessed as reduction mRNA level administered at 10 mg/kg, po for 3 weeks. Format: functional, organism-based. A digest of the protocol: (§3)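 STAM mice: male C57BL/6 pups given streptozotocin (200 μg per mouse) at day 2, high-fat diet from week 4, oral dosing at 10 mg/kg once daily from weeks 6–9. Liver total RNA reverse transcribed. qPCR run for 40 cycles of 95 °C 15 s, 55–60 °C 15 s, 72 °C 30 s. Comparative Ct method, normalized to GAPDH/18S, compared with control group.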
Sequence of Histone-lysine N-methyltransferase EZH2 (Mus musculus) (Q61188 whole entry): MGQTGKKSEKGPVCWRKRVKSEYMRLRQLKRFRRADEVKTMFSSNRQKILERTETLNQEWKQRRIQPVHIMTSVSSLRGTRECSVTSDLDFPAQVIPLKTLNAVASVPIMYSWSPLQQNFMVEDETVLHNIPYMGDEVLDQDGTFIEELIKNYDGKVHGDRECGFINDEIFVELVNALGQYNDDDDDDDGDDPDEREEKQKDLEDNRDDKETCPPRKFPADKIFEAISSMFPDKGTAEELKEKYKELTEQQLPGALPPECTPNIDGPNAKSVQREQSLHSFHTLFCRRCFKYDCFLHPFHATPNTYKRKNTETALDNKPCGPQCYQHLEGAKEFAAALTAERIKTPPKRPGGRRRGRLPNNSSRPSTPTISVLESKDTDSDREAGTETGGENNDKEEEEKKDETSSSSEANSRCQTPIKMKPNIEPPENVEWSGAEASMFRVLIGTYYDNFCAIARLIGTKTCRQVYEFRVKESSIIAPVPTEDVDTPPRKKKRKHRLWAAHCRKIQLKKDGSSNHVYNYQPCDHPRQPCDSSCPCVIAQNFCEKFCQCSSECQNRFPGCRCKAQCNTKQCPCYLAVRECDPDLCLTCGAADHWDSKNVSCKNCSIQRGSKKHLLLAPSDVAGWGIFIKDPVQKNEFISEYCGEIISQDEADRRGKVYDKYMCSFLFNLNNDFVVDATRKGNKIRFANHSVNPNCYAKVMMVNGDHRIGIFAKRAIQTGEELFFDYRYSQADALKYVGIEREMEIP

The subject of data set [5] is Mus musculus. In words: Anti-NASH activity in streptozotocin induced C57BL/6 mouse STAM model administered at 10 mg/kg, po daily for 3 weeks by hematoxylin and eosin staining analysis. Format: functional, organism-based. The gist of the method:
(§4)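 Male C57BL/6 pups given streptozotocin (200 μg per mouse) at two days old, high-fat diet from four weeks. Dosed orally once daily at 10 mg/kg from six to nine weeks of age. Liver fixed in 10% neutral buffered formalin and paraffin-embedded. 5-μm sections stained with H&E, or with Oil Red O for hepatic lipid.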

In data set [6] the test system is Mus musculus. In words: Antiinflammatory activity against streptozotocin induced C57BL/6 mouse STAM model assessed as reduction of IFN-gamma expression administered at 10 mg/kg, po for 3 weeks. Format: functional, organism-based. The gist of the method:
as §3

In data set [7] the test system is Mus musculus. In words: Anti-NASH activity in streptozotocin induced C57BL/6 mouse STAM model assessed as reduction of liver steatosis administered at 10 mg/kg, po daily for 3 weeks by oil red O staining analysis. The class given is functional, organism-based. A digest of the protocol: as §4
Data set [8] in a line: Toxicity in streptozotocin induced C57BL/6 mouse STAM model assessed as change in white adipose tissue weight at 10 mg/kg, po daily for 3 weeks. Format: organism-based. The note with it: in vivo, 504 h. A digest of the protocol: as §1
Data set [9] deals with Mus musculus. Description: Antiinflammatory activity against streptozotocin induced C57BL/6 mouse STAM model assessed as increase in Runx3 mRNA expression administered at 10 mg/kg, po for 3 weeks. Format: functional, organism-based. A digest of the protocol:
as §3

Data set [10] in a line: Toxicity in streptozotocin induced C57BL/6 mouse STAM model assessed as change in body weight at 10 mg/kg, po daily for 3 weeks. The class given is organism-based. The conditions noted are these: in vivo, 504 h. A digest of the protocol:
as §1

Data set [11] relates to Mus musculus. In words: Antiinflammatory activity in streptozotocin induced C57BL/6 mouse STAM model assessed as reduction of glucose level administered at 10 mg/kg, po daily for 3 weeks. Format: functional, organism-based. A digest of the protocol:
as §2

Data set [12] can be described thus: Toxicity in streptozotocin induced C57BL/6 mouse STAM model assessed as change in kidney weight at 10 mg/kg, po daily for 3 weeks. The note with it: in vivo, 504 h. Format: organism-based. A digest of the protocol:
as §1

Take `CCCc1cc(C)[nH]c(=O)c1CNC(=O)c1cc(-c2ccc(N3CCN(C(C)C)CC3)nc2)cc2c1cnn2C(C)C`: the Activity entry in data set [1], in data set [8], in data set [10] and in data set [12] was “Non-Toxic” each time. Besides, the result with Mus musculus [2] and in the data set on Mus musculus [11] was inactive. Further, the outcome in the data set with Mus musculus [3], in the data set on Mus musculus [5], in the data set with Mus musculus [6], in the data set with Mus musculus [7] and in the data set with Mus musculus [9] was Active. In [4], the inhibition result is “Active”.

Consider `CC[C@H]1[C@@H](O)[C@@H]2[C@H](CC[C@]3(C)[C@@H]([C@H](C)CCC(=O)O)CC[C@@H]23)[C@@]2(C)CC[C@@H](O)C[C@@H]12`, for which the outcome in the data set on Mus musculus [5] and in the data set on Mus musculus [7] was Active.

`CCN(c1cc(-c2ccc(CN3CCOCC3)cc2)cc(C(=O)NCc2c(C)cc(C)[nH]c2=O)c1C)C1CCOCC1` [TAZEMETOSTAT]: the Activity entry in data set [1], in data set [8], in data set [10] and in data set [12] was “Non-Toxic” throughout. Moreover, the outcome in the data set with Mus musculus [2], with Mus musculus [3] and in the data set on Mus musculus [11] was inactive. Moreover, the outcome in the data set on Mus musculus [5], in the data set on Mus musculus [6], in the data set on Mus musculus [7] and with Mus musculus [9] was Active.
